Source: ChEMBL document CHEMBL2016564, “Conformationally restricted novel pyrazole derivatives: synthesis of 1,8-disubstituted 5,5-dimethyl-4,5-dihydro-1H-benzo[g]indazoles as a new class of PDE4 inhibitors” (Bioorg Med Chem Lett, 2012)

Key:
[1] = molecular target: T1, 3',5'-cyclic-AMP phosphodiesterase 4B (Homo sapiens, UniProt Q07343); assay: Inhibition of recombinant His-tagged PDE4B expressed in Sf9 cells using cAMP as substrate at 30 uM preincubated for 15 mins prior substrate addition measured after 1 hr by […]
Summary of the method: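 In-house purified PDE4B (10 ng) was preincubated 15 min with compound or DMSO vehicle, followed by 1 h with cAMP substrate. After stop solution, detection reagent was applied for 10 min in the dark and luminescence (RLU) was read. % inhibition was taken against vehicle-control RLU and reported as the average with SD.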

[2] = molecular target: 3',5'-cyclic-AMP phosphodiesterase 4D (Homo sapiens) (UniProt Q08499); assay: Inhibition of PDE4D using cAMP as substrate at 30 uM preincubated for 15 mins prior substrate addition measured after 1 hr by […]
Summary of the method: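 Commercially sourced PDE4D (0.5 ng) was preincubated 15 min with compound or DMSO vehicle, then incubated 1 h with cAMP substrate. The reaction was halted with stop solution, and detection reagent was added for 10 min in the dark. Luminescence (RLU) was read, and % inhibition = (vehicle RLU − inhibitor RLU)/vehicle RLU × 100.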

[3] = molecular target: T1, 3',5'-cyclic-AMP phosphodiesterase 4B

3',5'-cyclic-AMP phosphodiesterase 4D (Homo sapiens), sequence (Q08499 whole entry): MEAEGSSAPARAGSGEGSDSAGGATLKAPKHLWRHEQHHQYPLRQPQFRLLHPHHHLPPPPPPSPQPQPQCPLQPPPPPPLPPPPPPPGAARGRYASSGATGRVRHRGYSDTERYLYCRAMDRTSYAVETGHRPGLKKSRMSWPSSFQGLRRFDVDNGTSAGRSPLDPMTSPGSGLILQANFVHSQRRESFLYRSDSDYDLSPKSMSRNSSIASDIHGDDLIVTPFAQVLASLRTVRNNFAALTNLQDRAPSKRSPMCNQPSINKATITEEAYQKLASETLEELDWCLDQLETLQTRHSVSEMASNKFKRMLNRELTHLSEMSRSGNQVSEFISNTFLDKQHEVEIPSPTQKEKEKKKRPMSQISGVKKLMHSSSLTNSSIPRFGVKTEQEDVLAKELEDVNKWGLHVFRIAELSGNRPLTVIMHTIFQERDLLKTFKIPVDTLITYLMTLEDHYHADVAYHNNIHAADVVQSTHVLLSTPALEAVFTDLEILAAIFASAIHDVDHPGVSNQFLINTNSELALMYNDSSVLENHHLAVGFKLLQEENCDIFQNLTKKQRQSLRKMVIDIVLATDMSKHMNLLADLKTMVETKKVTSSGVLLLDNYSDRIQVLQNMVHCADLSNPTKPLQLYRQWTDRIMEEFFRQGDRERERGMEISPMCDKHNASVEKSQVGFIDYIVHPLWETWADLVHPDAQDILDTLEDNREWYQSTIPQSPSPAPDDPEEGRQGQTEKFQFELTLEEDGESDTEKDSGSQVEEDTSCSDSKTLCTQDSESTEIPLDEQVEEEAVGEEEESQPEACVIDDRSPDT
T1 sequence (Q07343 whole entry): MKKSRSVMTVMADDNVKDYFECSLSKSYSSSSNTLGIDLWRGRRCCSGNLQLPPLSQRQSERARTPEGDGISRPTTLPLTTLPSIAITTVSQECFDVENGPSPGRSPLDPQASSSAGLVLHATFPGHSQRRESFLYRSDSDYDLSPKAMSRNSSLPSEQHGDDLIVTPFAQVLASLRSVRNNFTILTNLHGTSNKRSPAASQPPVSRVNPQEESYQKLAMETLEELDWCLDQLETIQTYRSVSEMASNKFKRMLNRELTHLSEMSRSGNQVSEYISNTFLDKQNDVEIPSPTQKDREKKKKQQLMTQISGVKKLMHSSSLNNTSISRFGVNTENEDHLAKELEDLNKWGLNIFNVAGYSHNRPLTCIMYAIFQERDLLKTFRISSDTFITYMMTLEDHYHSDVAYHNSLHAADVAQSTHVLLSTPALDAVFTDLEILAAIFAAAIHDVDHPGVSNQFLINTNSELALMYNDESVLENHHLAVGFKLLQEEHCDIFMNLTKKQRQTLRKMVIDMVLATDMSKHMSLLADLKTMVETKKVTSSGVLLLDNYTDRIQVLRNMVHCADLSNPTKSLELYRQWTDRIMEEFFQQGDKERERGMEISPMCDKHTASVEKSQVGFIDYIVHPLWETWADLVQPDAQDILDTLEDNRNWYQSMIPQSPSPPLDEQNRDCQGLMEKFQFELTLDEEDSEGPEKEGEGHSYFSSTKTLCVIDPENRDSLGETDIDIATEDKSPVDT

Compound | inhibition [1] [%] | inhibition [2] [%] | IC50 [3] [µM]
CC1(C)Cc2cnn(-c3ccc(F)cc3)c2-c2cc(Br)ccc21 | 72.2 | 65.4 | 
Cc1ccc(-n2ncc3c2-c2cc(Br)ccc2C(C)(C)C3)cc1 | 64.9 |  | 
CC1(C)Cc2cnn(C(C)(C)C)c2-c2cc(Br)ccc21 | 71.4 | 41.7 | 
Cc1cccc(-n2ncc3c2-c2cc([N+](=O)[O-])ccc2C(C)(C)C3)c1C | 72.7 | 54.9 | 
CC1(C)Cc2cnn(-c3ccc(Cl)cc3)c2-c2cc(Br)ccc21 | 68.1 |  | 
CC1(C)Cc2cnn(-c3ccc(Br)cc3)c2-c2cc(Br)ccc21 | 60.3 |  | 
CC1(C)Cc2cnn(-c3ccccc3)c2-c2cc([N+](=O)[O-])ccc21 | 72.1 | 55.8 | 
CC1(C)Cc2cnn(-c3ccc(C(F)(F)F)cc3)c2-c2cc(Br)ccc21 | 42.2 |  | 
CC1(C)Cc2cnn(-c3ccc(F)cc3)c2-c2cc([N+](=O)[O-])ccc21 | 66.8 |  | 
CC(C)n1ncc2c1-c1cc(Br)ccc1C(C)(C)C2 | 56.8 |  | 
CC1(C)Cc2cnn(-c3ccc(F)cc3)c2-c2cc(NS(C)(=O)=O)ccc21 | 75.1 |  | 
CC1(C)Cc2cnn(-c3ccc(F)cc3)c2-c2cc(NS(=O)(=O)c3ccccc3)ccc21 | 75.6 |  | 
Cc1ccc(-n2ncc3c2-c2cc([N+](=O)[O-])ccc2C(C)(C)C3)cc1 | 68.2 |  | 
CC1(C)Cc2cnn(-c3ccccc3)c2-c2cc(Br)ccc21 | 76.2 | 50 | 4.57
